Measurements: ChEMBL document CHEMBL1268901, “Synthesis and in vitro antiviral activities of 3'-fluoro (or chloro) and 2',3'-difluoro 2',3'-dideoxynucleoside analogs against hepatitis B and C viruses” (Bioorg Med Chem, 2010)
Converted amounts (≈) assume the structure as drawn.

Key:
[1] = test system: Hepatitis B virus; experiment: Antiviral activity against HBV infected in human HepG2(2.2.15) cells assessed as inhibition of viral replication at 10 ug/ml […] relative to control; type: functional; details: HepG2 2.2.15, 48 h
[2] = test system: Hepatitis C virus; experiment: Antiviral activity against HCV 1a infected in human HuH7 cells assessed as reduction of viral RNA level at 20 ug/ml […] by QRT-PCR analysis; type: functional, Hepacivirus hominis; details: subtype 1a, Huh-7
[3] = Cytotoxicity against human HuH7 cells after 2 days by XTT assay; type: cell-based, Huh-7
Method in brief: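 Huh-7 cells seeded at 1 × 10⁵ cells/well, allowed to attach 6–8 h, then medium replaced with compound at 200, 100, 50, 10 and 1 µg/mL; DMSO control. Incubated 2 days at 37 °C, XTT reagent added for 4 h at 37 °C, absorbance read at 450–500 nm; CC50 reported.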

[4] = test system: Duck hepatitis B virus; experiment: Antiviral activity against DHBV infected in duck hepatocytes assessed as inhibition of viral DNA replication at 10 ug/ml after 15 days relative to control; details: Hepatocyte, 360 h
[5] = test system: Hepatitis B virus; experiment: Antiviral activity against HBV infected in human HepG2(2.2.15) cells assessed as inhibition of viral replication after 2 days; type: functional, organism-based; details: HepG2 2.2.15, 48 h
[6] = test system: Duck hepatitis B virus; experiment: Antiviral activity against DHBV infected in duck hepatocytes assessed as inhibition of viral DNA replication after 15 days; details: Hepatocyte, 360 h
[7] = test system: Hepatitis B virus; experiment: Antiviral activity against HBV infected in human HepG2(2.2.15) cells assessed as inhibition of viral replication at 0.5 to 1 ug/ml […] relative to control; type: functional
[8] = test system: Duck hepatitis B virus; experiment: Antiviral activity against DHBV infected in duck hepatocytes assessed as inhibition of viral DNA replication at 0.5 to 1 ug/ml after 15 days relative to control
[9] = test system: Hepatitis B virus; experiment: Antiviral activity against HBV infected in human HepG2(2.2.15) cells assessed as inhibition of viral replication at 5 ug/ml […] relative to control; type: functional; details: HepG2 2.2.15, 48 h
[10] = test system: Duck hepatitis B virus; experiment: Antiviral activity against DHBV infected in duck hepatocytes assessed as inhibition of viral DNA replication at 1 ug/ml after 15 days relative to control; details: Hepatocyte, 360 h
[11] = test system: Duck hepatitis B virus; experiment: Antiviral activity against DHBV infected in duck hepatocytes assessed as inhibition of viral DNA replication at 5 ug/ml after 15 days relative to control; details: Hepatocyte, 360 h

Row | SMILES | inhibition at 10 µg/mL [1] [%] | inhibition at 20 µg/mL [2] [%] | CC50 at 48 h [3] [µg/mL] | inhibition at 10 µg/mL [4] [%] | EC50 [5] [µg/mL] | EC50 [6] [µg/mL] | inhibition (INH) [7] [%] | inhibition (INH) [8] [%] | inhibition at 5 µg/mL [9] [%] | inhibition at 1 µg/mL [10] [%] | inhibition at 5 µg/mL [11] [%]
1 | O=c1ccn([C@@H]2O[C@H](CO)[C@@H](F)[C@H]2F)c(=O)[nH]1 | 0 | 0 | > 200 | 0 |  |  |  |  |  |  | 
2 | O=c1[nH]c(=O)n([C@H]2C[C@@H](Cl)[C@@H](CO)O2)cc1F | 50 | 30 | > 200 | 50 | 10 (≈ 37.8 µM) | 10 (≈ 37.8 µM) |  |  |  |  | 
3 | O=c1[nH]c(=S)ccn1[C@H]1C[C@H](F)[C@@H](CO)O1 | 20 | 0 | > 100 | 25 |  |  |  |  |  |  | 
4 | O=c1[nH]c(=O)n([C@H]2C[C@H](F)[C@@H](CO)O2)cc1O | 0 | 0 | > 100 | 0 |  |  |  |  |  |  | 
5 | Nc1ccn([C@@H]2CS[C@H](CO)O2)c(=O)n1 [LAMIVUDINE] |  |  |  |  |  | 0.05 (≈ 0.218 µM) | 88 | 96 |  |  | 
6 | NC(=O)c1ncn([C@@H]2O[C@H](CO)[C@@H](O)[C@H]2O)n1 [RIBAVIRIN] |  | 50 |  |  |  |  |  |  |  |  | 
7 | O=c1[nH]c(=O)n([C@H]2C[C@H](F)[C@@H](CO)O2)cc1CO | 58 | 30 | > 200 | 75 | 5 (≈ 19.2 µM) | 1 (≈ 3.84 µM) |  |  | 50 | 50 | 
8 | Cc1cn([C@@H]2O[C@H](CO)[C@@H](F)[C@H]2F)c(=O)[nH]c1=O | 0 | 0 | > 100 | 0 |  |  |  |  |  |  | 
9 | O=c1[nH]c(=O)n([C@H]2C[C@H](F)[C@@H](CO)O2)cc1C(F)(F)F | 20 | 25 | > 100 | 20 |  |  |  |  |  |  | 
10 | Cc1cn([C@H]2C[C@H](Cl)[C@@H](CO)O2)c(=O)[nH]c1=O | 56 | 0 | > 200 | 55 | 10 (≈ 38.4 µM) | 10 (≈ 38.4 µM) |  |  |  |  | 
11 | O=c1[nH]c(=S)c(F)cn1[C@H]1C[C@H](F)[C@@H](CO)O1 | 0 | 0 | > 100 | 0 |  |  |  |  |  |  | 
12 | CCc1cn([C@H]2C[C@H](F)[C@@H](CO)O2)c(=O)[nH]c1=O | 0 | 0 | > 200 | 0 |  |  |  |  |  |  | 
13 | O=c1[nH]c(=O)n([C@H]2C[C@H](Cl)[C@@H](CO)O2)cc1F | 0 | 0 | > 200 | 0 |  |  |  |  |  |  | 
14 | O=c1[nH]c(=O)n([C@H]2C[C@H](F)[C@@H](CO)O2)cc1I | 60 | 40 | < 100 | 63 | 5 (≈ 14 µM) | 5 (≈ 14 µM) |  |  | 50 |  | 50
15 | O=c1[nH]c(=O)n([C@H]2C[C@H](F)[C@@H](CO)O2)cc1F | 0 | 28 | > 100 | 0 |  |  |  |  |  |  | 
